From PubChem BioAssay
TRPML3 ag – activates the human TRPML3 channel; Q8TDD5; HEK293 TRPML3-YFP, Fluo-8 calcium fluorescence; 100% = the carbachol control signal; activation, % at 3 µM; 220,000 tested, 0.29% active;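 active = activation above its plate's cutoff, the mean activation of the plate's test wells plus 3 SD, cut at about 12% in these data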;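 note: 0% = DMSO only wells and 100% = carbachol wells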
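Test system: TRPML3-YFP stable HEK293 cells. Doses: single point at 3 µM. Incubation: dye loading 1 h 37 °C then 30 min ambient, 125 s read. Signal: Fluo-8 calcium dye fluorescence, ex 470-495, em 515-575 nm. Measure: percent activation from peak-to-basal fluorescence ratio, scaled between DMSO and carbachol.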
zfTRPN1 agonist – agonists of zebrafish TRPN1 channel. HEK293 zebrafish TRPN1-YFP, Fluo-8 calcium fluorescence; 100% = response to 87 µM carbachol. activation, % at 3 µM. 220,000 tested, 0.18% active. AID 1424;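 active = activation above its plate's cutoff, the mean activation of test wells on that plate plus 3 SD, cut at about 19% in these data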;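 note: 0% = DMSO alone and 100% = 87 µM carbachol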
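Material: zebrafish TRPN1-YFP in HEK293 cells; Doses: single test compound dose, 3 µM nominal, 0.3% DMSO; Timing: dye loading 1 h at 37 °C, then 30 min room temperature; Technique: intracellular calcium fluorescence with Fluo-8; Benchmarks: high carbachol 87 µM, low DMSO alone.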
TAAR1 ag – agonists of human TAAR1 | CHO RD-HGA16 TAAR1, Fluo-8 calcium fluorescence; vehicle wells 0%, saturating PEA agonist 100% | activation, % at 3 µM | 360,000 tested, 0.99% active | AID 624467;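 active = activation above the mean activation of all test compounds in the run plus 3 SD, cut at about 38% in these data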
Target sequence (Q96RJ0 whole entry, looked up): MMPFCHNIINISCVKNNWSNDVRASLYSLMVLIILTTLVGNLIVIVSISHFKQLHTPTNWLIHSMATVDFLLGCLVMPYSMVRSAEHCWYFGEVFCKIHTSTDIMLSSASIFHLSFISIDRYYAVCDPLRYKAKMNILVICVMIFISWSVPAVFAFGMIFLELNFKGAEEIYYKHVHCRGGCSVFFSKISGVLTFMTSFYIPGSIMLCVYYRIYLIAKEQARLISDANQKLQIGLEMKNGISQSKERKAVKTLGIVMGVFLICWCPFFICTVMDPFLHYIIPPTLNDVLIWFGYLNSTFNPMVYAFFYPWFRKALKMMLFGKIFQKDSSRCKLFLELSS
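Signal – calcium-sensitive Fluo-8 signal, excitation 470-495, emission 515-575 nm · System – RD-HGA16 (CHO) cells co-expressing Gα16 and hTAAR1 · Incubation – 17-24 h seeding, 75 min 37 °C dye, 30 min RT · Compound dosing – 3 µM single concentration · Repeats – no replicates (n 1)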
TAAR1 antag – antagonists of human TAAR1; CHO RD-HGA16 TAAR1, Fluo-8 calcium fluorescence, antagonist; inhibition, % at 3 µM; 360,000 tested, 1.5% active;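 active = inhibition above a per-plate cutoff, the mean inhibition of test compounds on that plate plus 3 SD, cut at about 49% in these data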;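 note: 0% = DMSO plus EC80 beta-PEA response and 100% = DMSO alone without agonist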
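test system = CHO RD-HGA16 cells bearing hTAAR1 | replication = singlicate | controls = DMSO-only wells and EC80 β-PEA-stimulated wells | reagent = EC80 β-phenethylamine stimulus | read-out basis = percent inhibition of PEA-evoked calcium signal, max/basal emission ratio | schedule = seeding 17-24 h prior, 75-min 37 °C, 30-min RT dye loading | signal = kinetic Fluo-8 calcium fluorescence measurement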
GPR7 antagonist – blocks human GPR7 receptor signaling. P48145. GPR7-expressing cells, fluorescence antagonist assay. inhibition, % at 4.4 µM. 290,000 tested, 1.1% active. AID 1861; in the data active = inhibition above about 16%, passing the limit was not always enough;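 note: cells stimulated with the agonist NPW; 0% = agonist with vehicle and 100% = vehicle without agonist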
Target sequence (P48145 whole entry, looked up): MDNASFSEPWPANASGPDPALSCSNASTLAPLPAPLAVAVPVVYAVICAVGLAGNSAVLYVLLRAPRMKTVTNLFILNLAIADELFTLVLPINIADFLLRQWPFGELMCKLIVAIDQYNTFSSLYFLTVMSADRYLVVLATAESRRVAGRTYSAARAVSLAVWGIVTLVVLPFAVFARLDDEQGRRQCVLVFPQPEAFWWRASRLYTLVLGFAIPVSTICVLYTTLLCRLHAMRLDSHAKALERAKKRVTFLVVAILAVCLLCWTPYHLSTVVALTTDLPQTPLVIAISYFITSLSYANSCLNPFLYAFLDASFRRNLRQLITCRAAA
LANA-H2A inh – blocks KSHV LANA binding to histone H2A/H2B; Q9QR71; cell-free LANA-H2A/H2B peptide, fluorescence polarization; inhibition, % (test concentration not listed); 320,000 tested, 0.6% active; in the data active = inhibition mostly above about 10%, no sharp cut-off; inactive = mostly below about 6.7%
GPR7 antag conf – human GPR7 antagonism, confirmation assay; AID 1952; GPR7-expressing cells, calcium fluorescence antagonist mode; 2,400 tested, 52% active; inhibition, % at 4.4 µM; shares compounds with GPR7 antagonist; in the data active = inhibition above about 24%;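 note: stimulated with the GPR7 agonist NPW; 0% = agonist plus vehicle and 100% = vehicle alone without agonist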
MCHR1 antag – counter-screen for GPR7 antagonists: antagonists of human MCHR1 | shares compounds with GPR7 antagonist | MCHR1-expressing cells, fluorescence antagonist assay | inhibition, % at 4.4 µM | 2,400 tested, 62% active; in the data active = inhibition above about 22%;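 note: 0% = vehicle with agonist and 100% = vehicle without agonist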
* marks the source's active call; other numbers are inactive results; x = not tested or not shown. In the library only some 3.4% were active in any assay of this set; here they are far more common.

SMILES | TRPML3 ag | zfTRPN1 agonist | TAAR1 ag | TAAR1 antag | GPR7 antagonist | LANA-H2A inh | GPR7 antag conf | MCHR1 antag
COc1ccccc1CNC(=O)c1n[nH]c2ccccc12 | -1 | -2 | 0 | -6 | 30* | 1 | 23 | 20
CCCCCCN1CCN(C2CN(Cc3ccccc3)S(=O)(=O)C2)CC1 (stereo not given) | x | x | 3 | -20 | x | x | x | x
O=C(Nc1cccc2cccnc12)c1ccc2sc([C@@H]3O[C@H](CO)[C@H](O)[C@H](O)[C@H]3O)nc2c1 | x | x | 3 | 0 | x | x | x | x
COc1cccc(-c2ccc3c(c2)[C@@H]2C[C@H]4[C@@H](CN2CC3)[C@H](C)ON4C)c1 | x | x | 0 | 0 | x | x | x | x
Cc1ccc(C2CC(c3ccc(F)cc3)Nc3nc(N)nn32)cc1 (stereo not given) | 1 | 9 | 13 | 6 | 21* | 4 | 21 | 8
CCCCn1nnnc1C(c1cc2ccccc2o1)N1CCN(CC(=O)NC(C)C)CC1 (stereo not given) | x | x | 2 | -10 | x | x | x | x
Cn1cccc1/C=C(/C#N)c1ccc(F)cc1 | -1 | -4 | -3 | 27 | 26* | 0 | 0 | 9
COc1ccc(-c2n[nH]c(C(F)(F)F)c2-c2cc3ccccc3o2)c(O)c1 | 0 | 0 | 7 | -16 | 29* | -3 | 32* | 71*
CCC(c1nnnn1Cc1ccco1)N1CCN(c2cc(Cl)ccc2C)CC1 (stereo not given) | 1 | 0 | -2 | 9 | 23* | 2 | 30* | 52*
Cc1c(C(=O)N2CCCCC2C)sc2ncnc(N3CCc4ccccc4C3)c12 (stereo not given) | 2 | 3 | 6 | 28 | 27* | -12 | 20 | 35*
COc1cccc(NC(=O)CN2C(=O)COc3ccc(S(=O)(=O)N4CCC(C)CC4)cc32)c1 | x | x | 2 | -12 | 23* | -6 | -15 | 0
CCOC(=O)C(C)Oc1cccc2c(=O)n(CC(=O)NCc3ccccc3)ccc12 (stereo not given) | 0 | 2 | 2 | -17 | 22* | -3 | 14 | 20
COc1ccc(CNC(=O)Cc2cccs2)cc1 | x | x | x | x | -8 | -4 | x | x
COc1ccc(NC(=O)CSc2n[nH]c(C)c2[N+](=O)[O-])cc1 | 0 | 0 | 6 | -20 | 22* | -5 | 9 | 9
O=C(O)CCC(=O)N1CCN(S(=O)(=O)c2ccc3ccccc3c2)CC1 | x | x | 3 | -5 | 0 | 1 | x | x
COc1ccc2c(c1)cc(C(=O)N[C@@H](CCSC)C(=O)N1CCC[C@H]1C(=O)O)n2C | x | x | 1 | -12 | 7 | 1 | x | x
O=C(O)c1ccc(NCc2cccc(Br)c2)cc1 | 0 | 1 | 10 | -6 | 29* | -2 | 28* | 18
CCN(c1cccc(C)c1)S(=O)(=O)c1cccc2nsnc12 | -2 | -1 | 6 | 4 | 23* | -1 | -25 | 39*
Cc1ccc(C)c(NC(=O)N2CCCCCC2)c1 | x | x | 2 | -29 | -21 | 0 | x | x
COc1ccc(CN2CCCC(N3CCN(c4cccc(Cl)c4)CC3)C2)cc1OC (stereo not given) | x | x | 2 | -39 | 15 | 3 | x | x
CCOC(=O)C1=C(C(=O)OCC)C2N(Cc3ccc(Br)cc3)c3ccccc3[C@@]23C[C@@H](C(=O)OC)N(S(=O)(=O)c2cccs2)C3=N1 (stereo not given in full) | x | x | 0 | -21 | x | x | x | x
CC(=O)c1ccc(N2CCN(S(=O)(=O)c3cn(C)c(C)n3)CC2)cc1 | x | x | 0 | -15 | -10 | 0 | x | x
Cc1ncsc1CCOC(=O)c1cccc([N+](=O)[O-])c1 | 0 | -1 | 1 | -6 | 22* | 0 | -18 | 34*
Cc1ccc(NC(=O)c2nc[nH]c2C(=O)NCCCCCCNC(=O)c2[nH]cnc2C(=O)Nc2ccc(C)cc2)cc1 | x | x | 3 | -7 | x | -3 | x | x
COCc1cc(N2CCNC[C@H]2C)ccc1N1C[C@@H](C)O[C@@H](C)C1 | x | x | 1 | -4 | x | x | x | x
SMILES | TRPML3 ag | zfTRPN1 agonist | TAAR1 ag | TAAR1 antag | GPR7 antagonist | LANA-H2A inh | GPR7 antag conf | MCHR1 antag
Cc1ccc(S(=O)(=O)Nc2cc(S(=O)(=O)N3CCCCC3)ccc2N2CCOCC2)cc1 | 0 | -2 | 3 | -7 | 33* | 8 | 0 | 0
CN(C)c1ccc(N=Nc2ccccc2C(=O)OCC(=O)N(C)C2CCCCC2)cc1 | -1 | -1 | 2 | -29 | 25* | -7 | 31* | 76*
COc1ccc(-c2cc(C(=O)N3CCc4ccccc4C3)no2)cc1OC | -1 | -1 | 14 | 1 | -5 | -9 | x | x
FC(F)Sc1ccc(NC(=S)NCC2CCCCC2)cc1 | 4 | 6 | 9 | 50* | 34* | -4 | 58* | 75*
CCCNc1nc2nc3ccccn3c(=O)c2cc1C(=O)NCCN1CCOCC1 | x | x | 0 | -2 | -8 | 7 | x | x
CC(C)C[C@@H](CO)NS(=O)(=O)c1c(F)cccc1F | x | x | -1 | 5 | x | x | x | x
CCOC(=O)c1[nH]ncc1CN1CCc2ccc(NC(=O)C3CCCO3)cc2C1 (stereo not given) | x | x | 1 | 9 | -11 | 0 | x | x
O=C(CN1CCCCC1)N/N=C/c1ccccc1Br | x | x | 1 | 0 | 30* | -5 | -4 | -6
COc1ccccc1-c1csc(C(O)c2ccccc2)n1 (stereo not given) | x | x | -1 | -24 | x | x | x | x
O=C(Nc1cccnc1)c1cc(-c2ccccc2O)on1 | 0 | 1 | 7 | -14 | 39* | -5 | 40* | 43*
O=C(Nc1ccccc1)Nc1cccc2ccccc12 | 0 | 1 | 3 | -7 | 37* | -5 | 5 | 22*
C=CCOc1ccc(CN(C)CC(=O)Nc2ccc3c(c2)CCC3)cc1 | -1 | -2 | 9 | 13 | 24* | 3 | 1 | 33*
O=C(CCN1C(=O)c2ccccc2C1=O)Nc1ccc2c(c1)OCCO2 | 0 | 1 | 14 | 16 | 23* | -6 | 0 | -1
O=c1cc(N2CCOCC2)[nH]c(=O)n1-c1ccc(Br)cc1 | 1 | 3 | 1 | 11 | 25* | 2 | -12 | 8
O=[N+]([O-])c1ccc(NCCNS(=O)(=O)c2ccccc2)cc1 | 1 | 2 | 4 | 19 | 25* | -1 | 28* | 32*
COc1ccc(CCNC(=O)COC(=O)c2ccc(Br)o2)cc1OC | 0 | 0 | 13 | 2 | 29* | -3 | -14 | 16
COc1ccc(N=C2NN=C(c3ccc4c(c3)OCCO4)CS2)cc1 | 0 | -1 | 12 | 5 | 23* | -5 | 20 | 17
